In the library only some 12% were active in any assay of this set; here they are far more common.
Cl transport mod: KCC2 cotransporter modulators, thallium flux, primary screen, cell-based, HEK293 KCC2, FluoZin-2 fluorescence, MLSMR. KCC2 cells, thallium flux FluoZin-2 fluorescence. B-score of Tl+ flux slope (higher = more flux/activation; lower = inhibition) at 10 µM. 2.2% of 190,000 active;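 active = thallium flux slope and its plate-corrected score both differing from the plate sample mean at a set confidence after two filtering rounds, in either direction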;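 also: slope of fluorescence scaled to starting intensity during 10 to 20 s after thallium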
WT yeast gro inh: growth inhibition of WT strain, primary screen, mitochondrial fusion inhibitor project, WT and mutant strains, chemical genetic. mitochondrial fusion phenotypic screen. inhibition, % at 10 µM. 2.1% of 190,000 active; in the data active = inhibition above about 58%; tested in S. cerevisiae
Lmaj promast: Leishmania major promastigote growth inhibition, primary screen; Leishmania major promastigotes, resazurin fluorescence viability; inhibition, % at 10 µM; 9% of 200,000 active; AID 1063, 2008; in the data active = inhibition above about 50%;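 also: promastigotes grown with compound for 44 hours at 28 °C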
Diaph act CS: compounds boosting diaphorase resazurin reduction – biochemical, uHTS, resorufin fluorescence, counter-screen for diaphorase-coupled primary assays, primary screen | Diaphorase/resazurin coupled assay, 16 min; hits give high values; 1 = vehicle wells, 0 = NADH-free wells | activation factor at 20 µM | 0.005% of 190,000 active;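 active = diaphorase activity raised at least twofold by the compound at 20 µM; inactive = activation factor below 2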
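Material: bacterial diaphorase enzyme (C. kluyveri); amount: enzyme 0.07 U/mL final; reagent: NADH substrate 0.114 mM plus resazurin dye 0.1 mM, final; doses: single compound dose of 20 µM, 1% DMSO final; timing: 16 min enzyme reaction, ambient temperature; measured by: fluorescence of resorufin, 544 nm excitation, 590 nm emission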
Diaphorase inh: diaphorase inhibitors and chemical oxidizers, primary screen, counter-screen for diaphorase-coupled primary assays, biochemical, uHTS, resorufin fluorescence. inhibition, % at 20 µM. diaphorase resazurin-to-resorufin fluorescence, NADH, 16 min; bacterial (C. kluyveri) enzyme, not human. 0.69% of 190,000 active. AID 1217, 2008;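 active = primary screen inhibition at 20 µM above a set limit, cut at about 50% in these data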;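 also: plate controls were DMSO with full reaction for no effect and wells lacking NADH for full effect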
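System: Diaphorase enzyme from Clostridium kluyveri | Amount: Enzyme working solution with 0.14 U/mL diaphorase | Benchmarks: No-NADH positive control and DMSO neutral control | Signal: Fluorescence of resorufin formed from resazurin, Ex 544/Em 590 nm | Schedule: 16-min room-temperature incubation before reading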
ROMK mod: ROMK potassium channel modulators, primary screen, cell-based, thallium flux, MLSMR library. ATP-sensitive inward rectifier potassium channel 1 (Homo sapiens), P48048. Tet-inducible ROMK, thallium flux fluorescence; actives lie on both sides. B-score at 10 µM. 2% of 130,000 active;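 active = signal ratio slope over the read window, or its plate-corrected B-score, at least 3 SD from the plate mean, either direction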;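 also: B-score of the F/F0 ratio slope over 7 to 12 s after thallium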
Target sequence (P48048 whole entry, looked up): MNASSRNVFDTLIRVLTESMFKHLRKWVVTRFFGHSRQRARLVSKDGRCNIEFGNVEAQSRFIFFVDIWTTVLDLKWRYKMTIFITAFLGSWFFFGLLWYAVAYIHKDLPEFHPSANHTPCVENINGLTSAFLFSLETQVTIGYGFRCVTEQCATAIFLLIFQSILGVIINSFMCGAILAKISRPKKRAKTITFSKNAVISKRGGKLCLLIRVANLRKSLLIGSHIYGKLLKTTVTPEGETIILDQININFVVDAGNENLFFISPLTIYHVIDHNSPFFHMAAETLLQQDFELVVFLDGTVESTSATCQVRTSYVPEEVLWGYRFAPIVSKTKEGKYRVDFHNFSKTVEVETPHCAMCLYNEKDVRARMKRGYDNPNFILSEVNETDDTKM
* = called active by the depositor; x = not tested or not shown.

SMILES	Cl transport mod	WT yeast gro inh	Lmaj promast	Diaph act CS	Diaphorase inh	ROMK mod
COC(=O)c1ccc(CSc2nc3c(c(=O)n2-c2ccc(C)cc2)SCC3)o1	-2.5	15	97*	0.6	38	x
CCOC(=O)NC(Nc1ccc(C)cn1)(C(F)(F)F)C(F)(F)F	0.28	-1	-3	0.6	39	0.045
CC1CCCC(NC(=S)NC(=O)c2ccccc2Br)C1C (configuration not stated)	23*	63*	-1	0.9	10	0.073
O=[N+]([O-])c1ccc(N/N=C\c2ccccc2OCc2ccccc2)cc1	0.66	-4	53*	0.8	24	-0.24
O=C(CSc1nc2ccccc2c(=O)n1-c1ccccc1F)Nc1ccc2c(c1)CCC2	-0.27	-10	98*	0.9	14	x
CN1CCN(c2ccc([N+](=O)[O-])cc2C(=O)c2ccccc2)CC1	-0.36	1	56*	0.9	7	0.18
CN1CCN(S(=O)(=O)c2cccc([N+](=O)[O-])c2)CC1	0.2	x	-4	x	x	x
COc1ccc2cc(C(=O)C3CCCN(Cc4cnc(C)s4)C3)ccc2c1 (configuration not stated)	1.1	24	79*	0.9	11	x
Cc1nc2ccccc2nc1SCC(=O)N1CCC(C)CC1	x	6	-3	0.9	8	x
COCCNc1nc(SCc2ccccc2)nc2sc3c(c12)CCC3	0.27	43	8	0.8	20	x
O=C(Cc1ccccc1)NNC1=NS(=O)(=O)c2ccccc21	1.1	-10	-8	1.1	-10	0.2
CCC(=O)Nc1cccc(C(=O)/C=C/c2ccc(F)cc2)c1	-0.39	26	100*	0.8	22	-1.8
CN(C)c1ccc(/C=C/C(=O)c2cccc(Br)c2)cc1	x	-18	7	0.9	14	x
COc1ccc(NC(=S)Nc2cccc3cnccc23)cc1	0.78	0	2	0.4	56*	x
O=C(CCCO)N/N=C/c1ccccc1[N+](=O)[O-]	0.53	10	12	0.9	13	0.91
CC1(C)CC(N2CCN(c3ccccc3)CC2)=CC(=[N+]2CCCC2)C1	-2	6	99*	0.8	20	x
CC1CN(S(=O)(=O)c2cccc(-c3csc(-c4ccccc4)n3)c2)CC(C)O1 (configuration not stated)	0.1	34	97*	0.8	19	-0.71
COC(=O)C1=C(C(=O)OC)SC2(S1)C(C(=O)OC)=C(C(=O)OC)SC1=C2c2cc(C)ccc2NC1(C)C	0.31	32	26	0.9	11	x
O=C(Cc1ccc(Cl)cc1)Nc1ccc2c(c1)C(=O)NC2=O	0.44	0	-4	1	-1	-0.0026
O=C(COC(=O)C1CCN(S(=O)(=O)c2ccccc2)CC1)NC(=O)c1ccc(OC(F)F)cc1	0.34	-10	57*	0.9	11	2.1
COc1ccc(/C=N/Nc2nc(-c3cccc(S(=O)(=O)N4CCCC4)c3)cs2)cc1OC	-2	9	12	0.9	8	0.47
CCCn1c(SCC(=O)NC(C)(C)C)nnc1-c1ccco1	0.74	-27	-7	0.9	10	0.62
O=C(CCCNS(=O)(=O)c1ccc(Cl)c(Cl)c1)NCCc1ccccn1	-0.9	-12	-3	0.9	5	0.46
CC(=O)NCCC(=O)Nc1sc2c(c1-c1nc3ccccc3[nH]1)CCCC2	-0.77	24	98*	1	2	x
Cc1ccc(CSc2nccc(-c3c(C)nc4ccccn34)n2)cc1	-0.68	x	x	x	x	x
SMILES	Cl transport mod	WT yeast gro inh	Lmaj promast	Diaph act CS	Diaphorase inh	ROMK mod
COc1ccc(C(=O)OCC(=O)NCCN2C(=O)CSC2=O)cc1	0.041	-5	-1	0.9	9	0.85
COc1cccc(-c2nc(-c3ccccn3)no2)c1	-0.74	79*	12	0.9	7	x
C/C(=N/N1CCN(c2ccccn2)CC1)c1cccc([N+](=O)[O-])c1	-0.79	12	30	1	0	-0.62
CCN(CC(=O)NC(c1ccccc1)c1ccccc1)Cc1nc2ccccc2c(=O)[nH]1	-0.35	-4	54*	0.9	8	x
NC(=O)COC(=O)c1ccc(Cl)c(S(=O)(=O)N2CCCCCC2)c1	0.034	-21	-4	0.8	18	0.19
CCNC(=O)COc1cccc(C(=O)NCc2ccccc2)c1	-0.042	-8	51*	0.8	20	0.32
C#CCN(C(=O)Nc1ccccc1)c1ccccc1	1.1	5	3	1.2	-22	0.13
CCCS(=O)(=O)Nc1ccc(-c2ccc3nnc(C)n3n2)cc1	0.41	4	-6	1	1	0.48
Cc1ccc(S(=O)(=O)/C(C#N)=C/c2c(Oc3ccc(Cl)cc3)nc3c(C)cccn3c2=O)cc1	0.45	30	77*	0.9	12	0.69
Cc1ccccc1C(=O)NC(=S)NCCc1ccccc1	8.3*	46	0	0.8	20	-1.7
CCOc1ccc(C(C)C)cc1S(=O)(=O)n1ccnc1C	0.096	-10	15	1	2	-0.33
COc1ccc(CNCC(O)(c2ccc(Cl)cc2)c2ccc(Cl)cc2)cc1	x	-5	101*	0.9	5	-1.1
CCOC(=O)C1=C(c2ccccc2)N=c2s/c(=C\c3cccc(O)c3)c(=O)n2C1c1cccs1 (configuration not stated)	-0.32	13	89*	0.7	30	x
NC(=O)CSc1nc2c(c(=O)n1-c1ccccc1)C1(CCCCC1)Cc1ccccc1-2	0.58	31	11	0.7	25	-0.056
COc1cc(-c2nc(-c3cccc(C)c3)no2)cc(OC)c1OC	0.34	66*	-5	0.9	10	x
CC(=O)c1oc2ccccc2c1NC(=O)CN1CCCCC1	x	-7	-4	0.9	10	x
CCCNC(=O)CSc1nc2ccc(OCC)cc2s1	1.2	-1	-3	1	1	-0.057
CC(C)c1ccc(NC(=S)NC2CCCCCC2)cc1	-0.56	47	23	0.8	22	0.76
CNc1nnc(Sc2ncccc2[N+](=O)[O-])s1	-0.28	x	x	x	x	x
COc1ccc2oc(=Nc3cc(F)ccc3F)c(C(N)=O)cc2c1	0.014	2	59*	1	-2	x
